TDP2 inh: TDP2 (human) inhibition, absorbance primary screen. AID 720702. recombinant TDP2, T5PNP hydrolysis, p-nitrophenol absorbance 415 nm. inhibition, % at 12.8 µM. 370,000 compounds, 0.34% hits;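 active means inhibition above the mean of all tested compounds plus 3 SD, set per campaign, cut at about 25% in these data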;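 further: 0% = DMSO with enzyme and 100% = buffer with substrate but no TDP2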
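Evaluation: % inhibition relative to enzyme-containing and enzyme-free wells. Material: recombinant human TDP2. Benchmarks: enzyme-free and DMSO wells. Timing: enzyme reaction with compound for 2 h at 37 °C. Compound dosing: 12.8 µM only. Measured by: p-Nitrophenol epi absorbance. Reagent: T5PNP substrate at 5 mM, a TopII-DNA adduct mimic. Replication: single well per compound.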
LEDGF integ inh: blocks HIV-1 LEDGF/p75-dependent DNA integration; TR-FRET IN-LEDGF/p75 DNA integration, Eu/Cy5; inhibition, % at 3.7 µM; 370,000 compounds, 0.64% hits;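 active means inhibition above the screen-wide mean plus 3 SD, cut at about 13% in these data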;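 further: signal is the Cy5 over europium emission ratio at 671 and 618 nm; 0% = plate median of compound wells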
CASP6 VEID inh: caspase-6 (human) enzyme inhibition. purified caspase-6, Z-VEID-R110 cleavage fluorescence. inhibition, % at 12.5 µM. 350,000 compounds, 0.53% hits;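 active means mean inhibition across replicates at least about 35%, with every replicate also reaching that limit, limit read from the data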;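 further: 0% = median of neutral control wells and 100% = no fluorescence left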
Target sequence (P55212 24-179 limits assumed): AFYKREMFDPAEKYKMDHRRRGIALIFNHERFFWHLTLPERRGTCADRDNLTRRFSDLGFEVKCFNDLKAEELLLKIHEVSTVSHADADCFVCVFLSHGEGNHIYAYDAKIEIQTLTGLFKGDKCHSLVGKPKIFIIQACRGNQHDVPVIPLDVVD
Target sequence (P55212 194-293 limits assumed): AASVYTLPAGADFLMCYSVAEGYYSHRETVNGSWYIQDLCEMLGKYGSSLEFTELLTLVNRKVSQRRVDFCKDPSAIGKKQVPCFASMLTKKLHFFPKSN
UHRF1 MBD2 ctr: UHRF1 methyl-DNA binding inhibition; inhibition, % at 4.4 µM; 370,000 compounds, 0.75% hits; UHRF1 binding to methylated oligo, TR-FRET; AID 687016; Q96T88; in the data active means inhibition above about 21%;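 further: UHRF1 SRA domain binding a hemimethylated CpG hairpin DNA probe; 0% = median of test compound wells and 100% = reference inhibitor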
NSD2 inh: NSD2 (human) methyltransferase inhibition; NSD2 peptide methylation, AlphaScreen, 120 min; inhibition, % at 12.5 µM; 310,000 compounds, 0.54% hits; in the data active means inhibition above about 50%
MBD2 DNA inh: MBD2-methylated oligo binding inhibition | 370,000 compounds, 0.31% hits | Q9UBB5 | inhibition, % at 4.4 µM | AID 686964 | TR-FRET, MBD2 binding to methylated oligonucleotide; in the data active means inhibition above about 13%
Target sequence (Q9UBB5 whole entry, looked up): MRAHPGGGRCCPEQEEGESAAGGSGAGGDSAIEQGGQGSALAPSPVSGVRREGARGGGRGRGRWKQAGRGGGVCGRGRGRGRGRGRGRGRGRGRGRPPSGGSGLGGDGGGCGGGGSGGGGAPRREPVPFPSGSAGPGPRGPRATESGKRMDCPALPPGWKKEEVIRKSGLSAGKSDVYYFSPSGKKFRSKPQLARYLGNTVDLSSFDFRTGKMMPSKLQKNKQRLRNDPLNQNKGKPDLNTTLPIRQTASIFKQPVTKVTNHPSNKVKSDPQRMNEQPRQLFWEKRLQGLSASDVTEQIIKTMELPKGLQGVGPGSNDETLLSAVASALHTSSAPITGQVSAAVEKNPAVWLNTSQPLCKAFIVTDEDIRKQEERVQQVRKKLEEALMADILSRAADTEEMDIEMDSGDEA
TDP2 inh conf: confirmation of human TDP2 inhibitors; 1,100 compounds, 22% hits; inhibition, % at 12.8 µM; shares compounds with TDP2 inh; recombinant human TDP2, absorbance read-out; AID 743263; in the data active means inhibition above about 25%;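 further: 0% = vehicle with enzyme and 100% = no enzyme buffer only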
* hit, by the source's call; ! = not confirmed by another sample. Only some compounds are listed: those with a hit (about 1.8% of all), similar ones and a draw of the others.

Results for CNC[C@H]1OCCCC[C@@H](C)Oc2ccc(NC(=O)Nc3ccccc3)cc2C(=O)N([C@@H](C)CO)C[C@H]1C ?
CASP6 VEID inh: -1.3

Results for CCOC(=O)N1CCN(C2=C(NS(=O)(=O)c3ccc(C)cc3)C(=O)c3ccccc3C2=O)CC1 ?
TDP2 inh: 42.3*; LEDGF integ inh: 14.9*; UHRF1 MBD2 ctr: -6.2; NSD2 inh: 63.8*; MBD2 DNA inh: -16.6; TDP2 inh conf: 32.0*

Results for CCC(=O)N[C@@H]1CC[C@@H](CCn2cc(-c3cccc(OC)c3)nn2)O[C@H]1CO ?
CASP6 VEID inh: 3.3

Results for Cn1c(=O)[nH]c(=O)c2c1ncn2CCN1CCOCC1 ?
TDP2 inh: 2.8; LEDGF integ inh: 7.5; UHRF1 MBD2 ctr: 2.0; NSD2 inh: -0.2; MBD2 DNA inh: -6.8

How did CC1(C)CC(=O)C2=C(C1)OC(N)=C(C#N)C2c1ccccc1 (stereo not drawn) do in these assays?
TDP2 inh: 68.1*; LEDGF integ inh: -0.6; CASP6 VEID inh: 1.9; UHRF1 MBD2 ctr: -0.4; NSD2 inh: -1.7; MBD2 DNA inh: 0.8; TDP2 inh conf: 2.9

What do the screens show for `CCNC(=O)C[C@@H]1CC[C@H]2[C@@H](COc3ccc(NC(=O)Cc4ccccc4)cc3C(=O)N2C)O1`?
CASP6 VEID inh: -0.9

What do the screens show for `CNC(=O)Cn1ncc2c(C)n(Cc3ccc(C)cc3)c(C)c2c1=O`?
TDP2 inh: 11.4; LEDGF integ inh: 0.0; UHRF1 MBD2 ctr: -1.0; NSD2 inh: 1.6; MBD2 DNA inh: 1.6

How did CCC(CC)C(=O)N(C)c1c(C)nc2c(OCc3ccc(C(F)(F)F)cc3)cccn12 do in these assays?
TDP2 inh: 3.0; LEDGF integ inh: -1.1; CASP6 VEID inh: 6.1; UHRF1 MBD2 ctr: -0.6; NSD2 inh: -1.2; MBD2 DNA inh: 1.2

What do the screens show for `C=CCn1c(SCc2c(F)c(F)c(F)c(F)c2F)nc(O)cc1=O`?
TDP2 inh: 42.7*; LEDGF integ inh: 1.1; UHRF1 MBD2 ctr: 0.0; NSD2 inh: 1.3; MBD2 DNA inh: 2.4; TDP2 inh conf: 7.8

Results for CC1CCN(C(=O)Cn2c(SCC(=O)Nc3nccs3)nc3ccccc32)CC1 ?
TDP2 inh: 30.5*; LEDGF integ inh: 1.8; UHRF1 MBD2 ctr: 2.5; NSD2 inh: 1.3; MBD2 DNA inh: -0.4; TDP2 inh conf: 5.8

What do the screens show for `CCN1[C@@H]2Cn3c(ccc(-c4ccccc4OC)c3=O)[C@H]1[C@@H](C(=O)N[C@@H](C)c1ccccc1)[C@@H]2CO`?
CASP6 VEID inh: -0.8

Results for c1cncc(CSc2nnc3ccc(-c4ccco4)nn23)c1 ?
TDP2 inh: 27.6*; LEDGF integ inh: 1.9; CASP6 VEID inh: -0.4; UHRF1 MBD2 ctr: -1.3; NSD2 inh: -2.0; MBD2 DNA inh: -1.8; TDP2 inh conf: -4.9

Results for CC(C)C#Cc1cnc2c(c1)C(=O)N([C@@H](C)CO)C[C@H](C)[C@@H](CN(C)C(=O)Nc1cccc(F)c1)O2 ?
CASP6 VEID inh: -1.9

How did O=S(=O)(c1ccc(-c2ccon2)s1)N1CCCC1 do in these assays?
TDP2 inh: 26.5*; LEDGF integ inh: 0.3; CASP6 VEID inh: 3.3; UHRF1 MBD2 ctr: -1.0; NSD2 inh: -0.2; MBD2 DNA inh: 1.1; TDP2 inh conf: 5.4

Results for COCC(=O)Nc1ccc2c(c1)C(=O)N(C)[C@H]1CC[C@@H](CC(=O)NCc3ccccc3F)O[C@@H]1CO2 ?
CASP6 VEID inh: 0.9

How did CO[C@@H]1CN(C)C(=O)c2ccc(NC(=O)C3CCOCC3)cc2OC[C@H](C)N(C(C)=O)C[C@@H]1C do in these assays?
CASP6 VEID inh: -2.1

What do the screens show for `COc1ccc(-c2[nH][nH]c(=O)c2NC(=O)c2ccccc2Br)cc1`?
TDP2 inh: -13.5; LEDGF integ inh: -1.1; CASP6 VEID inh: 2.0; UHRF1 MBD2 ctr: -8.2; MBD2 DNA inh: -2.3

Results for S=C(Nc1ccc2nsnc2c1)N1CCCCCC1 ?
TDP2 inh: 62.0*; LEDGF integ inh: 4.6; CASP6 VEID inh: 55.6*; UHRF1 MBD2 ctr: -3.5; NSD2 inh: 153.0*; MBD2 DNA inh: -3.3; TDP2 inh conf: 68.1*

What do the screens show for `Cc1noc(C)c1S(=O)(=O)N(C)C[C@@H]1OCCCC[C@@H](C)Oc2ccc(NC(=O)Cc3ccccc3)cc2C(=O)N([C@@H](C)CO)C[C@H]1C`?
CASP6 VEID inh: -2.8

Results for COc1cc2c(cc1OC)CN(C(=O)c1cc(COc3ccccc3SC)on1)CC2 ?
TDP2 inh: 2.3; LEDGF integ inh: 0.2; CASP6 VEID inh: -3.1; UHRF1 MBD2 ctr: -0.9; NSD2 inh: 8.4; MBD2 DNA inh: -1.9

Results for Cc1ccc(-n2c3nc(=O)[nH]c(=O)c-3cc3cc([N+](=O)[O-])ccc32)cc1 ?
TDP2 inh: 45.9*; LEDGF integ inh: -0.7; UHRF1 MBD2 ctr: 2.9; NSD2 inh: 26.3; MBD2 DNA inh: -0.9; TDP2 inh conf: 41.1*

How did C[C@H]1CN([C@@H](C)CO)C(=O)Cc2cc(N(C)C)ccc2O[C@H]1CN(C)C(=O)Nc1ccc(F)cc1 do in these assays?
CASP6 VEID inh: 0.1

Results for C[C@@H]1CN([C@H](C)CO)C(=O)c2cc(NS(=O)(=O)c3ccc(Cl)cc3)ccc2O[C@H]1CN(C)Cc1ccc(C(=O)Nc2ccccc2N)cc1 ?
CASP6 VEID inh: -0.1

What do the screens show for `CCCCOC(=O)C1=C(C)NC2(O)c3ccccc3C(=O)C12O` (stereo not drawn)?
TDP2 inh: 61.0*; LEDGF integ inh: 2.7; UHRF1 MBD2 ctr: -4.7; NSD2 inh: 10.3; MBD2 DNA inh: -9.1; TDP2 inh conf: 25.4*

Results for Cc1c(NC(=O)CN2CC(C)OC(C)C2)c(=O)n(-c2ccccc2)n1C (stereo not drawn) ?
TDP2 inh: 29.0*!; LEDGF integ inh: -2.3; CASP6 VEID inh: -72.5; UHRF1 MBD2 ctr: -1.4; NSD2 inh: -1.8; MBD2 DNA inh: 3.1; TDP2 inh conf: 16.8

Results for O=C(NC1CCCC1)C1CCN(C(=O)c2cc(Cl)ccc2Cl)CC1 ?
TDP2 inh: 26.1*; LEDGF integ inh: 0.8; CASP6 VEID inh: -0.6; UHRF1 MBD2 ctr: -3.6; NSD2 inh: -2.5; MBD2 DNA inh: 2.5; TDP2 inh conf: 6.3

Results for CSc1nc2ccsc2c(=O)n1-c1ccccn1 ?
TDP2 inh: 60.0*; LEDGF integ inh: 0.9; CASP6 VEID inh: 1.1; UHRF1 MBD2 ctr: 0.3; NSD2 inh: 0.8; MBD2 DNA inh: 2.4; TDP2 inh conf: 8.7

Results for CCn1c(=O)c(C(=O)CN2CCN(Cc3ccc4c(c3)OCO4)CC2)c(N)n(Cc2ccccc2)c1=O ?
TDP2 inh: 10.3; LEDGF integ inh: -1.6; CASP6 VEID inh: -2.4; UHRF1 MBD2 ctr: -0.8; NSD2 inh: -0.7; MBD2 DNA inh: 1.9

Results for O=C(NCCc1ccncc1)[C@H]1N[C@H]2c3ccc(/C=C/c4ccccc4)c(=O)n3C[C@H]2[C@@H]1CO ?
CASP6 VEID inh: -1.4

Bioassay records as filed in PubChem.
